Data reported in ChEMBL document CHEMBL5104110, “Identification of 2-arylquinazolines with alkyl-polyamine motifs as potent antileishmanial agents: synthesis and biological evaluation studies” (RSC Med Chem, 2022).
≈ marks a conversion by molar mass, not a printed value. Calls of active or inactive are those of the source. The calls are words filed in the database; no cut-off is given here.

Test system: not listed separately
Assay: Cytotoxicity against human PMA-differentiated THP-1 macrophages assessed as inhibition of cell growth by MTT assay
Type: toxicity, cell-based, Macrophage
Conditions: not given
Summary of the method: (§1)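 About 2 × 10^5 THP-1 monocytes were differentiated with 20 ng/mL PMA for 48 h at 37 °C, and non-adherent cells were washed off with serum-free medium. Adherent macrophages were exposed to 10, 20, 50 and 100 µM compound for 48 h at 37 °C in 5% CO2. Viability was read by MTT.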
With `Oc1ccc(-c2nc(NCCCN3CCOCC3)c3ccccc3n2)cc1` the IC50 was 71 µM.
`COc1ccc(-c2nc(NCCCN(C)C)c3ccccc3n2)cc1` gave an IC50 of 67.5 µM.
`COc1cc(-c2nc(NCCCN3CCN(C)CC3)c3ccccc3n2)cc(OC)c1OC` gave an IC50 of 54 µM.
`CN1CCN(CCCNc2nc(-c3ccc(F)cc3)nc3ccccc23)CC1` showed an IC50 of 40 µM.
Compound `CN(C)CCCNc1nc(-c2ccc(Cl)cc2)nc2ccccc12` has an IC50 of 62 µM.
`COc1ccc(-c2nc(NCCCN3CCOCC3)c3ccccc3n2)cc1` gave an IC50 of 56 µM.
For `COc1ccc(-c2nc(NCCN(C)C)c3ccccc3n2)cc1O`, the IC50 was 22.5 µM.
With `COc1ccc(-c2nc(NCCCN3CCOCC3)c3ccccc3n2)cc1O` the IC50 was 33.5 µM.
For `NCCNc1nc(-c2ccc(F)cc2)nc2ccccc12`, the IC50 was 64 µM.
In the case of `COc1cc(-c2nc(NCCN(C)C)c3ccccc3n2)cc(OC)c1OC`, the IC50 is reported as 50 µM.
Compound `COc1cc(-c2nc(NCCCN(C)C)c3ccccc3n2)cc(OC)c1OC` has an IC50 of 61 µM.
Work on `COc1cccc(-c2nc(NCCCN(C)C)c3ccccc3n2)c1` yielded an IC50 of 37 µM.
Work on `CN(C)CCCNc1nc(-c2ccccc2)nc2ccccc12` yielded an IC50 of over 100 µM.
For `COc1ccc(-c2nc(NCCCN3CCN(C)CC3)c3ccccc3n2)cc1`, the IC50 was 53 µM.
`NCCCCNc1nc(-c2ccc(F)cc2)nc2ccccc12` showed an IC50 of 64 µM.
With `CN(C)CCNc1nc(-c2ccc(O)cc2)nc2ccccc12` the IC50 was 51 µM.
In the case of `NCCCCNc1nc(-c2ccc(Cl)cc2)nc2ccccc12`, the IC50 is reported as 13 µM.
In the case of `CN(C)CCCNc1nc(-c2ccc(F)cc2)nc2ccccc12`, the IC50 is reported as 63 µM.
For `COc1ccc(-c2nc(NCCN(C)C)c3ccccc3n2)cc1`, the IC50 was 57 µM.
In the case of `CN(C)CCNc1nc(-c2ccc(Cl)cc2)nc2ccccc12`, the IC50 is reported as 60 µM.
Compound `CN(C)CCCNc1nc(-c2ccc(O)cc2)nc2ccccc12` has an IC50 of 65 µM.
`NCCNc1nc(-c2ccc(Cl)cc2)nc2ccccc12` gave an IC50 of 15 µM.
With `CCCCCCCCCCCCCCCCOP(=O)([O-])OCC[N+](C)(C)C` [MILTEFOSINE] the IC50 was 36 µM.

Test system: Leishmania donovani
Assay: Induction of ROS generation in wild type Leishmania donovani MHOM/80/IN/Dd8 promastigotes incubated for 24 hrs by MitoSOX red dye based fluorescence spectrophotometric analysis
Type: functional, organism-based
Conditions: not given
Summary of the method: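 Promastigotes were grown at 24 °C in HEPES-modified RPMI-1640 with 10% heat-inactivated FBS, pH 7.2. About 1 × 10^6 parasites/ml were exposed to ~5 µM or ~10 µM test compound. Controls were untreated cells, antimycin A (10 µM) and 0.2% DMSO vehicle. Cells were washed twice in HBSS and stained with 5 µM MitoSOX red for 20 min at 25 °C. Fluorescence was read at ex 510/em 580 nm.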
For `CCCCCC[C@H]1C(=O)O[C@H](C)[C@H](NC(=O)c2cccc(NC=O)c2O)C(=O)O[C@@H](C)[C@@H]1OC(=O)CC(C)C`, the Activity was “Active”.

Test system: Macrophage
Assay: Cytotoxicity against human PMA-differentiated THP-1 macrophages assessed as inhibition of cell growth measured upto 100 uM by MTT assay
Type: toxicity, cell-based
Conditions: not given
Summary of the method: as §1
For `COc1cc(-c2nc(NCCCN3CCOCC3)c3ccccc3n2)cc(OC)c1OC`, the Activity was “Toxic”.

Test system: Leishmania braziliensis
Assay: Antileishmanial activity against Leishmania braziliensis assessed as inhibition of parasite growth
Type: functional, organism-based
Conditions: not given
Work on `COc1cccc(-c2nc(O)c3ccccc3n2)c1` yielded an EC50 of 4.89 µM.

Test system: Leishmania donovani
Assay: Induction of ROS generation in wild type Leishmania donovani MHOM/80/IN/Dd8 promastigotes at 5 to 10 uM incubated for 48 hrs by MitoSOX red dye based fluorescence spectrophotometric analysis
Type: functional, organism-based
Conditions: dose 5-10 µM
Summary of the method: (§2)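 Promastigotes at about 1 × 10^6/mL were treated at ~5 or ~10 µM for 3, 6, 24 and 48 h, with 0.2% DMSO as vehicle and antimycin A (10 µM) as positive control. Cells were washed twice in HBSS and stained with 5 µM MitoSOX red for 20 min at 25 °C. Fluorescence was read at 510/580 nm ex/em.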
With `COc1ccc(-c2nc(NCCCN(C)C)c3ccccc3n2)cc1` the Activity was “Active”.
For `COc1ccc(-c2nc(NCCN(C)C)c3ccccc3n2)cc1`, the Activity was “Active”.

Test system: Leishmania donovani
Assay: Antileishmanial activity against amastigote stage of Leishmania donovani MHOM/SD/62/IS-CL2D assessed as inhibition of parasite growth incubated for 3 days by CellTiter 96 Aqueous Non-Radioactive Cell Proliferation Assay
Type: functional, organism-based
Conditions: 72 h
`O=C1c2cc(I)ccc2-n2c1nc1ncccc1c2=O` gave an IC50 of 0.016 µg/mL (≈ 0.0427 µM).

Test system: Leishmania amazonensis
Assay: Antileishmanial activity against Leishmania amazonensis assessed as inhibition of parasite growth
Type: functional, organism-based
Conditions: not given
With `COc1cccc(-c2nc(O)c3ccccc3n2)c1` the EC50 was 9.14 µM.

Test system: Leishmania donovani
Assay: Antileishmanial activity against log phase of wild type Leishmania donovani MHOM/80/IN/Dd8 promastigotes assessed as inhibition of cell growth incubated for 48 hrs by MTT assay
Type: functional, organism-based
Conditions: MHOM/80/IN/Dd8, 48 h
Summary of the method: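 L. donovani Dd8 promastigotes grown at 24 °C, pH 7.2, in HEPES-modified RPMI-1640 with 10% heat-inactivated FBS and antibiotics. 2 × 10^5 log-phase cells were exposed to 10–100 µM compound (10 mM DMSO stocks diluted in medium) for 48 h at 24 °C. MTT (400 µg/mL final) was added for 4 h at 37 °C, formazan dissolved in DMSO, and A540 read. IC50 was taken against untreated cells; mean ± SD of three independent experiments.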
For `Oc1ccc(-c2nc(NCCCN3CCOCC3)c3ccccc3n2)cc1`, the IC50 was 50 µM.
`COc1ccc(-c2nc(NCCCN(C)C)c3ccccc3n2)cc1` gave an IC50 of 5 µM.
With `COc1cc(-c2nc(NCCCN3CCN(C)CC3)c3ccccc3n2)cc(OC)c1OC` the IC50 was 90 µM.
Work on `CN1CCN(CCCNc2nc(-c3ccc(Cl)cc3)nc3ccccc23)CC1` yielded an IC50 of 28.5 µM.
Work on `CN1CCN(CCCNc2nc(-c3ccc(F)cc3)nc3ccccc23)CC1` yielded an IC50 of 8 µM.
With `CN(C)CCCNc1nc(-c2ccc(Cl)cc2)nc2ccccc12` the IC50 was 6.5 µM.
`COc1ccc(-c2nc(NCCCN3CCOCC3)c3ccccc3n2)cc1` gave an IC50 of 25 µM.
`COc1ccc(-c2nc(NCCN(C)C)c3ccccc3n2)cc1O` gave an IC50 of 6.5 µM.
For `COc1ccc(-c2nc(NCCCN3CCOCC3)c3ccccc3n2)cc1O`, the IC50 was 19 µM.
Compound `NCCNc1nc(-c2ccc(F)cc2)nc2ccccc12` has an IC50 of 25 µM.
`COc1cc(-c2nc(NCCN(C)C)c3ccccc3n2)cc(OC)c1OC` gave an IC50 of 6.5 µM.
Compound `COc1cc(-c2nc(NCCCN(C)C)c3ccccc3n2)cc(OC)c1OC` has an IC50 of 29.5 µM.
Work on `COc1cccc(-c2nc(NCCCN(C)C)c3ccccc3n2)c1` yielded an IC50 of 5.5 µM.
In the case of `CN(C)CCCNc1nc(-c2ccccc2)nc2ccccc12`, the IC50 is reported as 9 µM.
`COc1ccc(-c2nc(NCCCN3CCN(C)CC3)c3ccccc3n2)cc1` gave an IC50 of 6.3 µM.
`NCCCCNc1nc(-c2ccc(F)cc2)nc2ccccc12` showed an IC50 of 32.5 µM.
`CN(C)CCNc1nc(-c2ccc(O)cc2)nc2ccccc12` showed an IC50 of 5.5 µM.
With `NCCCCNc1nc(-c2ccc(Cl)cc2)nc2ccccc12` the IC50 was 12 µM.
`CN(C)CCCNc1nc(-c2ccc(F)cc2)nc2ccccc12` showed an IC50 of 13 µM.
`COc1ccc(-c2nc(NCCN(C)C)c3ccccc3n2)cc1` showed an IC50 of 5 µM.
With `CN(C)CCNc1nc(-c2ccc(Cl)cc2)nc2ccccc12` the IC50 was 7.5 µM.
In the case of `CN(C)CCCNc1nc(-c2ccc(O)cc2)nc2ccccc12`, the IC50 is reported as 6.5 µM.
Work on `NCCNc1nc(-c2ccc(Cl)cc2)nc2ccccc12` yielded an IC50 of 6.5 µM.
`CCCCCCCCCCCCCCCCOP(=O)([O-])OCC[N+](C)(C)C` [MILTEFOSINE] showed an IC50 of 10.5 µM.

Test system: Leishmania donovani
Assay: Induction of ROS generation in wild type Leishmania donovani MHOM/80/IN/Dd8 promastigotes at 10 uM incubated for 24 hrs by MitoSOX red dye based fluorescence spectrophotometric analysis
Type: functional
Conditions: not given
Summary of the method: as §2
In the case of `COc1ccc(-c2nc(NCCCN(C)C)c3ccccc3n2)cc1`, the Activity is reported as 119%.
For `COc1ccc(-c2nc(NCCN(C)C)c3ccccc3n2)cc1`, the Activity was 82%.

Test system: not listed separately
Assay: Selectivity index, ratio of IC50 for cytotoxicity against PMA-differentiated THP-1 macrophages to IC50 for antileishmanial activity against log phase of wild type Leishmania donovani MHOM/80/IN/Dd8 promastigotes
Type: toxicity
Conditions: human; read-out: Ratio IC50
Compound `Oc1ccc(-c2nc(NCCCN3CCOCC3)c3ccccc3n2)cc1` has a selectivity ratio of 1.42.
For `COc1ccc(-c2nc(NCCCN(C)C)c3ccccc3n2)cc1`, the selectivity ratio was 13.5.
Work on `COc1cc(-c2nc(NCCCN3CCN(C)CC3)c3ccccc3n2)cc(OC)c1OC` yielded a selectivity ratio of 0.6.
Work on `CN1CCN(CCCNc2nc(-c3ccc(F)cc3)nc3ccccc23)CC1` yielded a selectivity ratio of 5.
In the case of `CN(C)CCCNc1nc(-c2ccc(Cl)cc2)nc2ccccc12`, the selectivity ratio is reported as 9.53.
Work on `COc1ccc(-c2nc(NCCCN3CCOCC3)c3ccccc3n2)cc1` yielded a selectivity ratio of 2.24.
With `COc1ccc(-c2nc(NCCN(C)C)c3ccccc3n2)cc1O` the selectivity ratio was 3.46.
With `COc1ccc(-c2nc(NCCCN3CCOCC3)c3ccccc3n2)cc1O` the selectivity ratio was 1.76.
Work on `NCCNc1nc(-c2ccc(F)cc2)nc2ccccc12` yielded a selectivity ratio of 2.56.
With `COc1cc(-c2nc(NCCN(C)C)c3ccccc3n2)cc(OC)c1OC` the selectivity ratio was 7.69.
Compound `COc1cc(-c2nc(NCCCN(C)C)c3ccccc3n2)cc(OC)c1OC` has a selectivity ratio of 2.06.
Work on `COc1cccc(-c2nc(NCCCN(C)C)c3ccccc3n2)c1` yielded a selectivity ratio of 6.72.
For `CN(C)CCCNc1nc(-c2ccccc2)nc2ccccc12`, the selectivity ratio was over 11.1.
Work on `COc1ccc(-c2nc(NCCCN3CCN(C)CC3)c3ccccc3n2)cc1` yielded a selectivity ratio of 7.28.
Work on `NCCCCNc1nc(-c2ccc(F)cc2)nc2ccccc12` yielded a selectivity ratio of 1.96.
Work on `CN(C)CCNc1nc(-c2ccc(O)cc2)nc2ccccc12` yielded a selectivity ratio of 9.27.
`NCCCCNc1nc(-c2ccc(Cl)cc2)nc2ccccc12` gave a selectivity ratio of 1.08.
`CN(C)CCCNc1nc(-c2ccc(F)cc2)nc2ccccc12` showed a selectivity ratio of 4.84.
`COc1ccc(-c2nc(NCCN(C)C)c3ccccc3n2)cc1` gave a selectivity ratio of 11.
For `CN(C)CCNc1nc(-c2ccc(Cl)cc2)nc2ccccc12`, the selectivity ratio was 8.
Compound `CN(C)CCCNc1nc(-c2ccc(O)cc2)nc2ccccc12` has a selectivity ratio of 10.
With `NCCNc1nc(-c2ccc(Cl)cc2)nc2ccccc12` the selectivity ratio was 2.3.
Work on `CCCCCCCCCCCCCCCCOP(=O)([O-])OCC[N+](C)(C)C` [MILTEFOSINE] yielded a selectivity ratio of 3.42.

Test system: Leishmania mexicana
Assay: Antileishmanial activity against Leishmania mexicana assessed as inhibition of parasite growth
Type: functional, organism-based
Conditions: not given
With `COc1cccc(-c2nc(O)c3ccccc3n2)c1` the EC50 was 5.29 µM.

Test system: Leishmania donovani
Assay: Induction of ROS generation in wild type Leishmania donovani MHOM/80/IN/Dd8 promastigotes at 5 uM incubated for 24 hrs by MitoSOX red dye based fluorescence spectrophotometric analysis relative to control
Type: functional
Conditions: not given
Summary of the method: as §2
In the case of `COc1ccc(-c2nc(NCCCN(C)C)c3ccccc3n2)cc1`, the Activity is reported as 63%.
In the case of `COc1ccc(-c2nc(NCCN(C)C)c3ccccc3n2)cc1`, the Activity is reported as 50%.

Test system: Leishmania donovani
Assay: Antileishmanial activity against Leishmania donovani assessed as inhibition of parasite growth incubated for 2 hrs by y [3H]thymidine incorporation assay
Type: functional, organism-based
Conditions: not given
With `C=CC(C)(C)c1cc(/C=C/C(=O)c2ccc(O)cc2)c(OC)cc1O` [LICOAGROCHACONE A] the IC50 was 4 µg/mL (≈ 11.8 µM).
